ChEMBL document CHEMBL1143072, “Nitric oxide production inhibitory activity of flavonoids contained in trunk exudates of Dalbergia sissoo” (J Nat Prod, 2008)

How the values were obtained:
[1] = tested on: J774.1; assay: Inhibition of nitric oxide production in LPS induced mouse J774.1 cells; assay type: functional, cell-based
How it was run: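 J774.1 cells are grown in DMEM with 10% FCS, penicillin and streptomycin. Adherent cells are plated at 1 × 10^5 cells/well and left 6 h at 37 °C in 5% CO2. Fresh medium with LPS 1 µg/mL and the compound at a range of concentrations is added for 24 h. Nitrite in the supernatant is measured with Griess reagent (10 min, room temperature, A550), with medium blank subtracted. % inhibition is taken against LPS-only wells. L-NMMA is the positive control.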

[2] = Cytotoxicity against LPS induced mouse J774.1 cells by MTT assay; assay type: cell-based
How it was run: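 LPS-stimulated J774.1 cells from the NO assay (1 × 10^5 cells/well, 24 h with LPS 1 µg/mL plus compound). After the supernatant is taken off, cells get fresh medium with MTT 2 mg/mL for 3 h at 37 °C in 5% CO2. Formazan is dissolved in DMSO and absorbance is read at 550 nm.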

[3] = Inhibition of NO production in LPS induced mouse J774.1 cells by Griess assay

| IC50 [1] | IC50 [3] | Structure (SMILES) | Activity [2] |
| --- | --- | --- | --- |
| 3.19 µM | – | C=CC(c1ccccc1)C1(O)C(=O)C=C(OC)C(=O)C1O (configuration not stated) | > 100 µM |
| 5.4 µM | – | COc1ccc(C(=O)/C=C/c2ccccc2)c(O)c1 | > 25 µM |
| 31.6 µM | – | C=C[C@@H](c1ccccc1)c1cc(O)ccc1O | – |
| 6.22 µM | – | COC1=CC(O)(C/C=C/c2ccccc2)C(OC)=CC1=O (configuration not stated) | – |

Second part, the molecule before the results:

| Structure (SMILES) | IC50 [1] | IC50 [3] | Activity [2] |
| --- | --- | --- | --- |
| C=C[C@H](C1=CC(=O)C=CC1=O)c1ccccc1 | 39.7 µM | – | – |
| C=C[C@H](C1=CC(=O)C(OC)=CC1=O)c1ccc(O)cc1 | 11.5 µM | – | > 100 µM |
| CNC(=N)NCCC[C@H](N)C(=O)O [TILARGININE] | 31.6 µM | 27.1 µM | – |
| C=C[C@H](C1=CC(=O)C(OC)=CC1=O)c1ccccc1 | 38.8 µM | – | – |
